Data as given in ChEMBL document CHEMBL4020837, “Identification of Eukaryotic Translation Elongation Factor 1-α 1 Gamendazole-Binding Site for Binding of 3-Hydroxy-4(1 H)-quinolinones as Novel Ligands with Anticancer Activity” (J Med Chem, 2018).
Activity calls are given as the source filed them. The rule behind the calls is not given here.

What was measured:
[1] = target: T1, Elongation factor 1-alpha 1 (Homo sapiens) (UniProt P68104); experiment: Binding affinity to recombinant human eEF1A1 expressed in HEK293 cells by ITC
T1 sequence (whole entry): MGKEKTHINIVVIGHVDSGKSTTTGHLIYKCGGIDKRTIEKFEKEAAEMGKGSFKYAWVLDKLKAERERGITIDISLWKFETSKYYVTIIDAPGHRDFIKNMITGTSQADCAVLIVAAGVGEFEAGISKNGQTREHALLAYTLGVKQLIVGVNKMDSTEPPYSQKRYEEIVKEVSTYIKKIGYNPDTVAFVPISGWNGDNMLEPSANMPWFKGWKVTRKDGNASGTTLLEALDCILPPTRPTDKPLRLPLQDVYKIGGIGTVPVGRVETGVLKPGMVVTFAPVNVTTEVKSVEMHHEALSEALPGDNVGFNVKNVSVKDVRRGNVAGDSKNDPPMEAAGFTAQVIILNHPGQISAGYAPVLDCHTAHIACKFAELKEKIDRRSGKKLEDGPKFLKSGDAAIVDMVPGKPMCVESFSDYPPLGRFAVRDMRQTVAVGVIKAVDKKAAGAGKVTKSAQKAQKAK
Method in brief: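 Isothermal titration calorimetry recorded the heat changes on titrating ligand into eEF1A1. Binding enthalpy and association constant (Ka) were derived from the titration profiles.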

[2] = system: A549; experiment: Antiproliferative activity against human A549 cells after 72 hrs by MTT assay; type: functional, cell-based; details: A549, 72 h
[3] = system: U2OS; experiment: Antiproliferative activity against human U2OS cells after 72 hrs by MTT assay; type: functional, cell-based
[4] = system: CCRF-CEM; experiment: Antiproliferative activity against human CCRF-CEM cells after 72 hrs by MTT assay; type: functional, cell-based
[5] = Antiproliferative activity against human CEM-DNR-bulk cells after 72 hrs by MTT assay; type: functional, cell-based
[6] = system: HCT-116; experiment: Antiproliferative activity against human HCT116 cells after 72 hrs by MTT assay; type: functional, cell-based; details: HCT-116, 72 h
[7] = system: K562; experiment: Antiproliferative activity against human K562 cells after 72 hrs by MTT assay; type: functional, cell-based; details: K562, 72 h
[8] = system: K562; experiment: Antiproliferative activity against taxol resistant human K562 cells after 72 hrs by MTT assay; type: functional, cell-based; details: K562, 72 h
[9] = system: BJ; experiment: Antiproliferative activity against human BJ cells after 72 hrs by MTT assay; type: cell-based
[10] = target: T1, Elongation factor 1-alpha 1 (Homo sapiens); experiment: Binding affinity to eEF1A1 in human CCRF-CEM cells after 30 mins by HPLC-MS based SDS-PAGE analysis; type: cell-based
Method in brief: (§1)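 Biotinylated 3-HQ ligands (one linked via the quinolinone benzene ring, one via the 2-phenyl ring) were immobilized on streptavidin magnetic beads and incubated with total protein lysate from CCRF-CEM cells. Bound proteins were released, resolved by SDS-PAGE, and identified by mass spectrometry.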

[11] = target: Pyruvate kinase PKM (Homo sapiens) (UniProt P14618); experiment: Binding affinity to PKM2 in human CCRF-CEM cells after 30 mins by HPLC-MS based SDS-PAGE analysis; type: cell-based; method in brief: as §1
[12] = target: Actin, cytoplasmic 1 (Homo sapiens) (UniProt P60709); experiment: Binding affinity to beta-actin in human CCRF-CEM cells after 30 mins by HPLC-MS based SDS-PAGE analysis; type: cell-based; method in brief: as §1
[13] = target: T1, Elongation factor 1-alpha 1 (Homo sapiens); experiment: Binding affinity to eEF1A1 in human CCRF-CEM cells after 30 mins by Western blot method; type: cell-based
[14] = target: Pyruvate kinase PKM (Homo sapiens) (UniProt P14618); experiment: Binding affinity to PKM2 in human CCRF-CEM cells after 30 mins by Western blot method; type: cell-based
[15] = target: Actin, cytoplasmic 1 (Homo sapiens) (UniProt P60709); experiment: Binding affinity to beta-actin in human CCRF-CEM cells after 30 mins by Western blot method; type: cell-based
[16] = system: K562; experiment: Antiproliferative activity against taxol resistant human K562 cells by MTT assay; type: functional, cell-based
[17] = system: CCRF-CEM; experiment: Antiproliferative activity against human CCRF-CEM cells by MTT assay; type: functional, cell-based
[18] = Antiproliferative activity against human CEM-DNR-bulk cells by MTT assay; type: functional, cell-based
[19] = system: U2OS; experiment: Antiproliferative activity against human U2OS cells by MTT assay; type: functional, cell-based
[20] = system: K562; experiment: Antiproliferative activity against human K562 cells by MTT assay; type: functional, cell-based
[21] = system: A549; experiment: Antiproliferative activity against human A549 cells by MTT assay; type: functional, cell-based
[22] = system: BJ; experiment: Antiproliferative activity against human BJ cells by MTT assay; type: cell-based

Chain of Pyruvate kinase PKM (Homo sapiens) (P14618 2-531 limits assumed): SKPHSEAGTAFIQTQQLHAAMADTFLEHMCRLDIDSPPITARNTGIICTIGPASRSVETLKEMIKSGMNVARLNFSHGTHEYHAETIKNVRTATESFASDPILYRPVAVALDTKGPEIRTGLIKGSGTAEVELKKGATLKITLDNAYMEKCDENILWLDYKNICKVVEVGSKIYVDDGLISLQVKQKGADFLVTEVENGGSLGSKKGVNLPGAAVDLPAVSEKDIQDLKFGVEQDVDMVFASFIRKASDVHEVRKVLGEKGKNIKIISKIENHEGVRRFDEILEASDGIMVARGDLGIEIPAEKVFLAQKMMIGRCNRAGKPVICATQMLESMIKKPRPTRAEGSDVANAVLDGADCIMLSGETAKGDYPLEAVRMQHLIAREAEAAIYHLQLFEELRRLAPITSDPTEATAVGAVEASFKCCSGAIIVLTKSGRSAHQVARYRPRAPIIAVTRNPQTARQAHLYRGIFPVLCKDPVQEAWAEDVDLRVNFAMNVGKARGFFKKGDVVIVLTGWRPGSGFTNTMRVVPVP

SMILES	Ka [1]	IC50 [2]	IC50 [3]	IC50 [4]	IC50 [5]	IC50 [6]	IC50 [7]	IC50 [8]	IC50 [9]	further results
O=C(O)c1cc(-c2[nH]c3ccccc3c(=O)c2O)ccc1N1CCCCC1	2.54 ×10⁶ /M	50 µM	50 µM	49.6 µM	50 µM	50 µM	50 µM	50 µM	50 µM	–
CCNc1ccc(-c2[nH]c3cc(C(=O)NCCOCCOC(=O)CCCC[C@@H]4SC[C@@H]5NC(=O)N[C@@H]54)ccc3c(=O)c2O)cc1[N+](=O)[O-]	–	–	–	–	–	–	–	–	–	Activity [10]: Active; Activity [11]: Active; Activity [12]: Active; Activity [13]: Active; Activity [14]: Active; Activity [15]: Active
O=C(O)/C=C/c1nn(Cc2ccc(Cl)cc2Cl)c2cc(C(F)(F)F)ccc12	1.27 ×10⁷ /M	–	–	–	–	–	–	–	–	–
CCCCCNC(=O)c1ccc2c(=O)c(O)c(-c3ccc(N4CCCCC4)c(C(N)=O)c3)[nH]c2c1	5.3 ×10⁶ /M	1.89 µM	0.56 µM	1.73 µM	8.03 µM	0.64 µM	2.39 µM	32.7 µM	10.2 µM	–
CCNc1ccc(-c2[nH]c3ccccc3c(=O)c2O)cc1[N+](=O)[O-]	–	–	–	–	–	–	–	–	–	IC50 [16]: 1.96 µM; IC50 [17]: 1.42 µM; IC50 [18]: 3.01 µM; IC50 [19]: 9.98 µM; IC50 [20]: 0.66 µM; IC50 [21]: 0.94 µM; IC50 [22]: 9.39 µM
O=C(O)c1cc(-c2[nH]c3ccccc3c(=O)c2O)ccc1N1CCOCC1	1.03 ×10⁷ /M	50 µM	50 µM	49.6 µM	50 µM	50 µM	50 µM	50 µM	50 µM	–
NC(=O)c1cc(-c2[nH]c3cc(C(=O)NCc4ccccc4)ccc3c(=O)c2O)ccc1N1CCCCC1	1.81 ×10⁷ /M	3.77 µM	0.58 µM	1.73 µM	> 50 µM	1.01 µM	8.3 µM	> 50 µM	> 50 µM	–
CCN(CC)c1ccc(-c2[nH]c3ccccc3c(=O)c2O)cc1[N+](=O)[O-]	–	–	–	–	–	–	–	–	–	IC50 [16]: 2.71 µM; IC50 [17]: 1.72 µM; IC50 [18]: 6.75 µM; IC50 [19]: 8.57 µM; IC50 [20]: 0.75 µM; IC50 [21]: 1.89 µM; IC50 [22]: 9.73 µM
O=c1c(O)c(-c2ccc(N3CCCCC3)c([N+](=O)[O-])c2)[nH]c2ccccc12	–	–	–	–	–	–	–	–	–	IC50 [16]: 2.02 µM; IC50 [17]: 1.55 µM; IC50 [18]: 3 µM; IC50 [19]: 7.51 µM; IC50 [20]: 0.75 µM; IC50 [21]: 1.62 µM; IC50 [22]: 9.83 µM
NC(=O)c1cc(-c2[nH]c3ccccc3c(=O)c2O)ccc1N1CCOCC1	6.8 ×10⁶ /M	44.4 µM	50 µM	16.2 µM	50 µM	30.6 µM	50 µM	50 µM	50 µM	–
NC(=O)c1cc(-c2[nH]c3ccccc3c(=O)c2O)ccc1N1CCCCC1	2.9 ×10⁶ /M	9.96 µM	26 µM	3.34 µM	21.4 µM	4.46 µM	7.1 µM	6.41 µM	48.9 µM	–
O=C1N[C@H]2[C@H](CS[C@H]2CCCCC(=O)OCCOCCOCCOCCOCCOCCOCCOCCOCCOCCNc2ccc(-c3[nH]c4ccccc4c(=O)c3O)cc2[N+](=O)[O-])N1	–	–	–	–	–	–	–	–	–	Activity [13]: inactive; Activity [14]: inactive; Activity [15]: inactive
O=c1c(O)c(-c2ccccc2)[nH]c2ccccc12	inactive	> 50 µM	47 µM	26.7 µM	22.5 µM	44.2 µM	48 µM	27.4 µM	> 50 µM	–
